UPR CHOP act: activators of apoptotic arm of unfolded protein response (CHOP). CHO-CHOP luciferase reporter, UPR activation, luminescence; percent of tunicamycin response over DMSO baseline. activation, % at 10 µM. 0.34% of 330,000 active. AID 449763;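 active = at 10 µM dose, activation of 40% or more, normalized to positive control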;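 note: 100% = tunicamycin at 10 µg/mL and 0% = DMSO alone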
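System: CHO CHOP reporter cells. Amount: 500 cells per well. Buffer or medium: F12 medium, 10% FBS. Compound dosing: one dose, 10 µM in 0.5% DMSO. Incubation: 6 h compound exposure at 37 °C after overnight seeding. Technique: Steady-Glo luciferase luminescence. Benchmarks: tunicamycin and DMSO controls.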
UBC13 inh: blocks human UBC13 polyubiquitin chain formation; TR-FRET; 0.47% of 330,000 active; inhibition, % at 20 µM; AID 485273; in the data active = inhibition above about 45%, passing the limit was not always enough
XBP1 UPR activ: activators of adaptive arm of unfolded protein response (XBP1); AID 463104; 0.33% of 330,000 active; activation, % at 20 µM; CHO-XBP1 luciferase reporter, IRE1-XBP1 UPR activation, luminescence; percent of tunicamycin response, DMSO as zero;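 active = versus positive control, 20 µM dose yields 30% or more activation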;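 note: 100% = tunicamycin at 10 µg/mL and 0% = DMSO only wells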
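Material: IRE1-XBP1 luciferase reporter CHO line / Quantity: one thousand reporter cells per well / Buffer or medium: F12 with 10% serum / Compound: 20 µM single concentration, DMSO 1% / Times: 6 h treatment, 37 °C / Detection: Steady-Glo luciferase glow luminescence, 10 min after reagent addition / Benchmarks: tunicamycin high, DMSO low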
Mdm2 MdmX PPI: disrupts the human Mdm2-MdmX interaction; O15151+Q00987; SaOS-2 split-luciferase Mdm2/MdmX complementation, luminescence; inhibition, % at 8 µM; 3% of 330,000 active; AID 485346;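 active = inhibition of at least 50% at 8 µM in the primary screen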
Target sequence (O15151 whole entry, looked up): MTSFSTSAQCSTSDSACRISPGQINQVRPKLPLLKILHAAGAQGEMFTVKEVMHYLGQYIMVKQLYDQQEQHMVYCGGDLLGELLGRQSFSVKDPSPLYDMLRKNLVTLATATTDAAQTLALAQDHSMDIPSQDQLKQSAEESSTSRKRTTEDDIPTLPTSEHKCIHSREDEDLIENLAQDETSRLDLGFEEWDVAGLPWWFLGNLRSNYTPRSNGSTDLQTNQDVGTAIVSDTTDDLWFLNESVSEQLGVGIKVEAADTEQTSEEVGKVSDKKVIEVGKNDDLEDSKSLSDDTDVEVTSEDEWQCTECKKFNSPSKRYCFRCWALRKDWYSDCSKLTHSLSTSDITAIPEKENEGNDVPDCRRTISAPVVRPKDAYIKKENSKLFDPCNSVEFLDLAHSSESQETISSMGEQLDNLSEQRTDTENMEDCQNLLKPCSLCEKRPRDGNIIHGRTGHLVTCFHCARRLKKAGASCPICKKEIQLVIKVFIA
Target sequence (Q00987 whole entry, looked up): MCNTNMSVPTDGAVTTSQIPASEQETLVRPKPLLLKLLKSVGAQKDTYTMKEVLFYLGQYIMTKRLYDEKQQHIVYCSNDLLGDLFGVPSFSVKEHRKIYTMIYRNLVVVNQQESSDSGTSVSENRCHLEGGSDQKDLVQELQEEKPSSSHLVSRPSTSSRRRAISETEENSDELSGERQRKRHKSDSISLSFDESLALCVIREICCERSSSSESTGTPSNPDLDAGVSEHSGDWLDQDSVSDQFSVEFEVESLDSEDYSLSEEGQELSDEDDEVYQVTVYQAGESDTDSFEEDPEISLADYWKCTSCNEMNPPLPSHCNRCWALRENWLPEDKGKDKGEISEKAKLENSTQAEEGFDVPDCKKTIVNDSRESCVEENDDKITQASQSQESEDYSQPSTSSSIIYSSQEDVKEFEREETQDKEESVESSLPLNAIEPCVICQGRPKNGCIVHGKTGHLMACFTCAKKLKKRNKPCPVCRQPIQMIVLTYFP
Apaf1 inhib: inhibitors of human Apaf-1 apoptosome; O14727; reconstituted apoptosome caspase-3 activity, DEVD-Rh110 fluorescence; inhibition, % at 20 µM; 0.71% of 330,000 active; AID 489030; active = inhibition of at least 40% at 20 µM;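 note: plate controls were DMSO wells for no effect and DEVD-CHO caspase inhibitor wells for full effect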
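Assay system – apoptosome proteins · Medium – Hepes buffer, pH 7.5 · Also added – cytochrome c with DEVD-Rh110 · Timing – 30 min compound preincubation, 50 min activation, room temperature · Detection – Rh110 fluorescence, excitation 480 nm, emission 540 nm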
CHOP UPR conf: apoptotic UPR (CHOP) activation, confirmed; activation, % at 10 µM; CHO-CHOP cells, CHOP-luciferase reporter luminescence; percent of tunicamycin response, DMSO as zero; AID 463112; 64% of 1,000 active; shares compounds with UPR CHOP act; in the data active = activation above about 33%;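 note: 0% = DMSO wells and 100% = tunicamycin 10 µg/mL wells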
An asterisk follows results filed as active; x = no result shown. Sampled rows, rich in hits. Any-hit rate of the full collection: about 4.1%.

SMILES | UPR CHOP act | UBC13 inh | XBP1 UPR activ | Mdm2 MdmX PPI | Apaf1 inhib | others
Cc1ccc(Nc2nc(-c3ccc(O)c(O)c3)cs2)nc1 | 216* | 15 | 9 | 16 | 27 | CHOP UPR conf=164*
COc1cccc(C(=O)NNC(=O)Cc2ccc([N+](=O)[O-])cc2)c1 | -2 | 8 | -1 | -4 | 5
Cc1cccc(C)c1NC(=O)CNC(=O)C1CCCN(C(=O)c2ccc(Cl)cc2)C1 (stereo unspecified) | 1 | 9 | 1 | 34 | -5
CCc1cc(C(=O)c2ccc(C)cc2)c(NC(=O)CCl)s1 | 108* | 6 | 6 | 47 | 27 | CHOP UPR conf=114*
Cc1sc(N/N=C/c2ccco2)nc1-c1ccccc1 | 10 | -11 | 4 | -38 | 30
CC(C)=C(C#N)c1nc2ccccc2s1 | 0 | 6 | 1 | 19 | -9
CCCCC(=O)Nc1sc2c(c1C(=O)OCC)CCC(C=O)=C2Cl | 63* | -14 | 33* | 29 | 21 | CHOP UPR conf=33*
CSCCC(NC(=O)COc1ccccc1)C(=O)N(C)Cc1cccc(F)c1 (stereo unspecified) | 0 | 5 | -4 | 15 | -5
Cc1cccc(NS(=O)(=O)c2ccc(C(=O)N3CCCCCC3)cc2)c1C | -1 | 1 | -1 | 14 | 14
N#CC1=C(N)OC2=C(CC/C2=C\c2ccc(F)cc2)C1c1ccc(F)cc1 (stereo unspecified) | 116* | -39 | 6 | 35 | -3
Nc1c(C(=O)NCCN2CCOCC2)c2nc3ccccc3nc2n1CCc1ccccc1 | -1 | 6 | -4 | 36 | 20
C=CCn1c(O)c(N=NC(=S)Nc2ccccc2C)c2cc(S(=O)(=O)N3CCOCC3)ccc21 | 45* | -29 | 3 | 39 | 0 | CHOP UPR conf=31
CC1(C)Cc2c(c(N3CCOCC3)nc3sc(C(=O)Nc4cccc(Cl)c4)c(N)c23)CO1 | 88* | 31 | 7 | -14 | 26 | CHOP UPR conf=0
COC(=O)C1=C(C)N(c2ccc(C)c(C)c2)/C(=C/c2ccco2)C1=O | 68* | 0 | 14 | 35 | -1 | CHOP UPR conf=47*
COc1cc2nc(=S)n3[nH]c(CCn4nc(C)cc4C)nc3c2cc1OC | 132* | 25 | 16 | 18 | 0 | CHOP UPR conf=98*
Cc1ccc(NC2=CC(=O)C(=O)c3ccccc32)c(C)c1 | 35 | -172 | 3 | 43 | 87*
COc1ccc(C2Nc3ccccc3NC3=C2C(=O)CC(C)(C)C3)cc1OC (stereo unspecified) | 2 | -6 | -7 | 16 | -4
CCNC(=O)CC1C(=O)N(CC)C(=S)N1NC(=O)c1ccccc1 (stereo unspecified) | 1 | 6 | 1 | -20 | -22
Oc1ccc(/C=N/N2CCN(C3c4ccccc4-c4ccccc43)CC2)cc1O | 102* | 12 | 12 | 41 | -16 | CHOP UPR conf=53*
CC(C)CNC(=O)c1coc(=O)c(Br)c1 | 175* | -16 | -6 | 26 | 16 | CHOP UPR conf=70*
CC(C)c1ccc(NC(=O)/C(C#N)=C/c2ccncc2)cc1 | 59* | 3 | 17 | 13 | 5 | CHOP UPR conf=97*
Cc1cccn2c(=O)c(/C=C(\C#N)S(=O)(=O)c3ccccc3)c(Oc3ccc(Cl)cc3)nc12 | 4 | -3 | 2 | 15 | 7
N#Cc1cc([N+](=O)[O-])c(-n2nnc3ccccc32)c([N+](=O)[O-])c1 | 122* | -15 | -6 | 21 | 13 | CHOP UPR conf=74*
CCN1C(=O)[C@H]2[C@H]3CN=C(SCc4ccccc4)N3[C@@](C)(C(=O)OC)[C@H]2C1=O | 3 | x | 1 | -5 | 14
COc1ccc(NC(=O)Nc2nc(C)cc(C)n2)c(OC)c1 | 0 | 8 | 0 | -13 | -9
SMILES | UPR CHOP act | UBC13 inh | XBP1 UPR activ | Mdm2 MdmX PPI | Apaf1 inhib | others
COc1ccc(N2CCN(C(=O)c3cccn4c(=O)c5ccccc5nc34)CC2)cc1 | 0 | -9 | -3 | 15 | 12
N#C/C(=C\c1ccc([N+](=O)[O-])o1)C(=O)Nc1ccc(F)cc1 | 166* | -1 | -4 | 14 | 0 | CHOP UPR conf=156*
Oc1ccccc1Nc1nc(NCc2ccco2)c2ccccc2n1 | 1 | 21 | 11 | 28 | -10
O=C(CCNS(=O)(=O)c1ccccc1F)N1CCN(C/C=C/c2ccccc2)CC1 | 1 | -6 | -2 | -14 | 11
COc1cc(/C=N/NC(=O)c2ccccc2O)ccc1OCC(=O)Nc1ccccc1 | 11 | -8 | -4 | -29 | -9
COCc1cc(C)n(CC(=O)Nc2cc(C)cc(C)c2)c(=O)c1C#N | 1 | 7 | 0 | -19 | 2
CCN(C(=O)CSc1ccc2ccccc2n1)C1CCCCC1 | 2 | 29 | 1 | 15 | 12
O=C(CN1C(=O)CCSc2ccc(S(=O)(=O)N3CCCC3)cc21)Nc1ccccc1 | 0 | 2 | 5 | 23 | 4
O=C(CCc1n[nH]c(=O)[nH]c1=O)Nc1cccc([N+](=O)[O-])c1 | 0 | -7 | 0 | -40 | -1
Cc1cccc(Nc2nc(-c3ccccn3)cs2)n1 | 83* | -28 | 26 | -105 | -12 | CHOP UPR conf=35*
O=C1C=C(Nc2ccc(F)cc2)c2ccccc2C1=O | 62* | -256 | 2 | 44 | 87* | CHOP UPR conf=9
Fc1cccc(Cl)c1/C=N/n1c(-c2cccnc2)n[nH]c1=S | -1 | 8 | 2 | 7 | -4
O=C(Nc1cccc(Cl)c1)Nc1cccc(Cl)c1 | 16 | -4 | 5 | 6 | 11
COc1ccc(S(=O)(=O)N2CCCC2C(=O)n2nc(C)cc2C)cc1 (stereo unspecified) | -2 | 4 | -2 | 26 | -9
CCn1c(SCC(=O)N2CCC(C)CC2)nnc1-c1ccco1 | 1 | 4 | -2 | -14 | -9
Cc1cc(SCC(=O)N/N=C/c2ccc(O)c(O)c2)nc2ccccc12 | 108* | -13 | 59* | 34 | 8 | CHOP UPR conf=42*
O=C(Nc1ccc(N2CCOCC2)cc1)c1ccncc1 | 1 | 4 | 1 | 8 | 2
Cc1ccccc1S(=O)(=O)NNC(=O)C(=O)NNc1ccccn1 | -2 | 4 | 0 | -4 | 3
CC(C)N(C(C)C)S(=O)(=O)c1ccc(N2CCc3ccccc3C2)nc1 | 64* | -11 | 29 | 39 | 20 | CHOP UPR conf=2
O=C(Nc1ccc(Cl)cc1)c1cccs1 | 3 | 8 | 1 | -28 | 5
O=[N+]([O-])c1ccccc1CN1CCN(Cc2c[nH]c3ccccc23)CC1 | 49* | 10 | 17 | -8 | 1 | CHOP UPR conf=21
